# Screening results: PubChem, The Scripps Research Institute Molecular Screening Center
# LEDGF integ inh: blocks HIV-1 LEDGF/p75-dependent DNA integration | TR-FRET IN-LEDGF/p75 DNA integration, Eu/Cy5 | inhibition, % at 3.7 µM | hit rate 0.64% among 370,000 | AID 743269;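 active = inhibition above the screen-wide mean plus 3 SD, cut at about 13% in these data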;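 also: signal is the Cy5 over europium emission ratio at 671 and 618 nm; 0% = plate median of compound wells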
# HTRA1 inh: inhibitors of human serine peptidase HTRA1 | recombinant HTRA1, FP-rhodamine activity-based probe, fluorescence polarization | inhibition, % at 5.96 µM | hit rate 0.5% among 340,000 | AID 504803; in the data active = inhibition above about 36%;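 also: 0% = enzyme with DMSO and 100% = wells lacking enzyme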
# PRMT1 FP inh: PRMT1 (human) inhibition, primary screen. Q99873. recombinant PRMT1, activity-based probe fluorescence polarization. inhibition, % at 2.79 µM. hit rate 1.3% among 370,000. AID 652257;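 active = inhibition above about 21% made by adding two undisclosed values, limit read from the data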
# Target sequence (Q99873 whole entry, looked up): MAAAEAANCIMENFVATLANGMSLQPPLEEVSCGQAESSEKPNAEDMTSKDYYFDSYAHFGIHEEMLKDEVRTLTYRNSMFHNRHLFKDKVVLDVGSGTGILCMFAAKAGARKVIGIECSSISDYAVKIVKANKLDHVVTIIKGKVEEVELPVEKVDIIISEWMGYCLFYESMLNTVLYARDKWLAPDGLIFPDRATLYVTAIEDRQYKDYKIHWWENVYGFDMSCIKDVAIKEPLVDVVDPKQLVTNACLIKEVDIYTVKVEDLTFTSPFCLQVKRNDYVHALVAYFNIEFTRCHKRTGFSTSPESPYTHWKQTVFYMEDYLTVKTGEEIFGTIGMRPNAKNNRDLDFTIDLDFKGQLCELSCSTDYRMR
# rCAG binder: molecules binding r(CAG) RNA repeats | r(CAG) RNA repeat, TO-PRO-1 dye displacement fluorescence | inhibition, % at 3 µM | hit rate 1.3% among 370,000 | AID 651821;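 active = inhibition above the plate cutoff, the mean of all test compounds on that plate plus 3 SD, cut at about 35% in these data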;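 also: 0% = DMSO alone and 100% = 100 µM mitoxantrone as full dye displacement; higher means more dye released from RNA so lower well fluorescence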
# DAGLB inhibitor: blocks human DAGLB lipase activity. inhibition, % at 5.17 µM. HEK293T DAGLB membrane lysate, EnzChek fluorogenic substrate. hit rate 0.059% among 340,000. Q8NCG7; in the data active = inhibition above about 34%;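 also: 0% = enzyme with vehicle and 100% = wells lacking enzyme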
# ABHD4 inh: inhibits mouse alpha/beta hydrolase domain 4 | AID 720543 | purified mABHD4, FP-Rh probe fluorescence polarization | hit rate 0.54% among 370,000 | inhibition, % at 8.92 µM;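 active = inhibition exceeding the mean over every tested compound plus 3 SD, cut at about 30% in these data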;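 also: 0% = plate median of compound wells and 100% = S159A mutant with DMSO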
#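 system = mouse ABHD4 enzyme, wild type | medium = HEPES pH 7.0, NaCl, Pluronic buffer | also added = FP-Rh probe | incubation = Enzyme–compound pre-incubation 45 min, then probe 60 min, both 25 °C | technique = fluorescence polarization, excitation 525 nm, emission 598 nm, BODIPY TMR filters | controls = S159A mutant high control, sample median low control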
# PRMT1 inh conf: confirmation of human PRMT1 inhibitors. inhibition, % at 2.79 µM. recombinant His-PRMT1, activity-based probe fluorescence polarization. shares compounds with PRMT1 FP inh. hit rate 42% among 3,300;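 active = mean inhibition across replicates above the hit cutoff derived for the earlier primary screen, cut at about 22% in these data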
# Starred values were filed as active, the others as inactive; / = no result shown. A selection: hits, their analogues and other compounds. The true share with any hit is near 3.2%.
SMILES,LEDGF integ inh,HTRA1 inh,PRMT1 FP inh,rCAG binder,DAGLB inhibitor,ABHD4 inh,PRMT1 inh conf
Cc1c(C(=O)NCc2ccc3c(c2)OCO3)sc2nc(-c3ccc(F)cc3)cn12,0,-12,29*,4,1,-5,1
Nc1nc(-c2ccccc2)c(-c2ccccc2)s1,0,0,0,0,-3,3,/
COCc1cccc(-c2csc(C(O)c3ccc(F)c(F)c3)n2)c1 (configuration not stated),-4,/,52*,3,/,-14,-1
O=C1OCc2nc3cc4c(cc3c(-c3ccc(F)cc3)c21)OCO4,2,6,-5,1,-2,-4,/
Cc1ccc(CNC(=O)C2CCN(S(=O)(=O)c3cccs3)CC2)o1,4,1,29*,13,0,4,4
O=C1CC(N2CCCCC2)C(=O)N1c1ccccc1 (configuration not stated),0,4,81*,3,1,10,13
COc1ccc(C(=O)CC(Sc2ccccc2N)c2ccc(OC)cc2)cc1 (configuration not stated),0,-14,59*,9,-8,3,29*
Cc1cc(-c2n[nH]c(=S)n2/N=C/C=C/c2ccco2)n[nH]1,7,12,10,8,0,7,/
O=C(NCc1n[nH]c(=S)n1-c1cccc(C(F)(F)F)c1)c1ccc(S(=O)(=O)N2CCCCC2)cc1,5,3,28*,21,1,-10,8
CCOC(=O)c1c(C)[nH]c(C)c1S(=O)(=O)NCCc1cccs1,0,-7,0,-1,0,1,/
CCc1ccc(NC(=O)CNC(=O)c2cn(-c3ccccc3OC)c(=O)c3ccccc23)cc1,0,-13,0,3,0,-3,/
Cc1ccc(-c2nc3cnccn3c2Nc2ccc3c(c2)OCCO3)o1,-2,11,27*,-1,3,1,2
Cc1ccc2c(c1)C(N1CCCC1=O)CC(c1ccco1)N2 (configuration not stated),4,-5,25*,1,-6,1,6
Cc1cc(C)cc(C(=O)NCC(=O)N2CCC3(CC2)NCCc2[nH]cnc23)c1,1,1,0,0,0,-10,/
CCCS(=O)(=O)c1c(S(=O)(=O)CCC)c2c(N)cccn2c1C(=O)c1ccc(OC)cc1,0,4,6,19,3,9,/
O=[N+]([O-])c1cc(-c2csc(NC(CO)c3nc4ccccc4n3CCOCCO)n2)ccc1Cl (configuration not stated),0,-9,37*,14,4,13,10
NS(=O)(=O)c1ccc(-c2ccc(/C=N/NC(=O)c3ccccc3O)o2)cc1,-6,8,-1,7,0,8,/
COc1ccc(NC(=O)CC2SC(=O)NC2=O)cc1 (configuration not stated),-1,9,53*,14,2,4,66*
COc1ccccc1-c1ncn(Cc2cccc(-c3ccccc3)c2)c1-c1cc(C)cc(C)c1,-2,/,-1,4,/,5,/
N#CSCC(=O)c1cccc2ccccc12,-3,-13,60*,16,-11,3,47*
O=S(=O)(/N=C(/Nc1nccs1)c1ccc(F)cc1)c1ccccc1,-2,4,-3,4,-2,-5,/
COc1ccc(N2C(=O)CC(Sc3ncccc3C(=O)O)C2=O)cc1 (configuration not stated),3,0,1,6,1,4,/
Cc1[nH]n(-c2ccccc2)c(=O)c1N=Nc1ccccc1C(=O)O,6,-4,0,33,21,19,/
O=C(CSc1ccc(Cl)cc1)N1CCOCC1,0,-3,0,-4,-1,-1,/
CC(C)c1ccc(N2C(=O)/C(=C/N(C)C)SC2=S)cc1,1,6,26*,27,2,-134,20
